Data published in ChEMBL document CHEMBL2093137, “WHO-TDR NTD Screening”.
Values after ≈ are worked out from the molar mass of the structure shown.

Legend:
[1] = WHO-TDR: Cytotoxicity; format: toxicity, cell-based; settings: human, MRC5 cells
[2] = test system: Plasmodium falciparum K1; assay: WHO-TDR: Malaria; format: functional, organism-based, Homo sapiens; settings: Erythrocyte
Summary of the method: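 Antiplasmodial potency, expressed as IC50, was measured in a whole-organism assay on intra-erythrocytic Plasmodium falciparum K1 in human red blood cells. The screened library held 10,000 diverse compounds from Life Chemicals.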

[3] = test system: Trypanosoma cruzi; assay: WHO-TDR: Chagas disease; format: functional, organism-based, Homo sapiens; settings: MRC5
Summary of the method: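 Following previously published standard procedures, with a reference drug as positive control, a whole-organism assay was run on Trypanosoma cruzi Tulahuen CL2 beta-galactosidase strain amastigotes inside MRC-5SV2 human lung fibroblast host cells. The 10,000 compounds tested formed a diverse Life Chemicals library filtered for drug-likeness and reactive groups. Results are expressed as IC50 for antiparasitic potency.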

[4] = test system: Trypanosoma brucei brucei; assay: WHO-TDR: Human African Trypanosomiasis (HAT); format: functional, organism-based; settings: Squib-427
Summary of the method: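 Antiparasitic potency is reported as IC50. The screen covered 10,000 compounds from a diverse Life Chemicals library, filtered for drug-likeness and reactive groups, tested on whole bloodstream-form Trypanosoma brucei of the Squib 427 strain.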

[5] = test system: Leishmania infantum; assay: WHO-TDR: Leishmaniasis; format: functional, organism-based, Mus musculus; settings: Macrophage
Summary of the method: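 Antiparasitic potency, reported as IC50, was measured against intracellular Leishmania infantum amastigotes. The parasite strain was MHOM/MA(BE)/67, and murine peritoneal macrophages served as host cells for the screen of a 10,000-compound diverse library from Life Chemicals.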

[6] = test system: Schistosoma mansoni; assay: WHO-TDR: Schistosomiasis; format: functional; design: concentration or dose not given beside the values
Summary of the method: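 Values are reported as percent inhibition and IC50. They come from a whole-organism screen of a 10,000-compound diverse Life Chemicals library against larval and/or adult worms of Schistosoma mansoni, Puerto Rican strain. The library had been filtered for drug-likeness and reactive groups.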

[7] = test system: Brugia malayi; assay: WHO-TDR: Lymphatic Filariasis; format: functional; design: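 tested at 10 µM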
Summary of the method: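 Values are percent inhibition and IC50 from a whole-organism screen against Brugia malayi microfilariae. The compounds, 10,000 in all, came from a diverse Life Chemicals library filtered for drug-likeness and reactive groups.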

[8] = test system: Onchocerca ochengi; assay: WHO-TDR: Onchocerciasis; format: functional; design: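 at 12.5 µM on microfilariae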
Summary of the method: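 Values are reported as percent inhibition and as IC50. They come from a whole-organism screen of a 10,000-compound diverse Life Chemicals library against microfilariae of Onchocerca ochengi or Onchocerca lienalis. The screen followed previously published standard procedures, with reference drugs as positive controls.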

Row | IC50 [2] [µg/mL] | IC50 [4] [µg/mL] | IC50 [5] [µg/mL] | SMILES | IC50 [1] [µg/mL] | IC50 [3] [µg/mL] | % Inhibition [6] [%] | % Inhibition [7] [%] | % Inhibition [8] [%]
1 | > 10.7 | 0.422 (≈ 1.18 µM) | > 10.7 | Cc1c(C(=O)N2CCC(C)CC2)sc2nc(-c3ccc(F)cc3)cn12 | > 10.7 | > 10.7 | 0 | 0 | 
2 | 4.49 (≈ 13.9 µM) | 0.163 (≈ 0.506 µM) | > 9.67 | CCOc1ccccc1C(=O)NCc1ccc2c(c1)cc(C)n2C | 4.26 (≈ 13.2 µM) | 0.057 (≈ 0.177 µM) | 0 | 0 | 
3 | > 8.89 | > 8.89 | > 8.89 | Cc1cc2cc(CNC(=O)c3ccccc3F)ccc2n1C | > 8.89 | 0.181 (≈ 0.609 µM) | 0 | 0 | 
4 | > 10.7 | 3.39 (≈ 9.49 µM) | > 10.7 | Cc1cc2cc(CNC(=O)c3ccccc3Br)ccc2n1C | > 10.7 | 0.487 (≈ 1.36 µM) | 0 | 0 | 
5 | 1.69 (≈ 3.91 µM) | 11.9 (≈ 27.5 µM) | 0.42 (≈ 0.971 µM) | CCCCOc1ccc(C(=O)N2CCN(c3ccc(Nc4cccnc4)nn3)CC2)cc1 | > 13 | 3.45 (≈ 7.98 µM) |  | 0 | 100
6 | 3.68 (≈ 8.84 µM) | 4 (≈ 9.6 µM) | 4.04 (≈ 9.71 µM) | CC(C)(C)c1ccc(C(=O)N2CCN(c3ccc(Nc4ccncc4)nn3)CC2)cc1 | 3.49 (≈ 8.39 µM) | 4.1 (≈ 9.85 µM) |  | 0 | 100
7 | 0.473 (≈ 1.08 µM) | 3.61 (≈ 8.23 µM) | 4.26 (≈ 9.71 µM) | Cc1cc(C)c(S(=O)(=O)N2CCN(c3ccc(Nc4ccncc4)nn3)CC2)cc1C | 1.94 (≈ 4.43 µM) | 0.782 (≈ 1.78 µM) |  | 0 | 0
8 | > 12 | > 12 | > 12 | CCCCOc1ccc(C(=O)N2CCN(c3cc(OC)nc(OC)n3)CC2)cc1 | > 12 | > 12 |  | 0 | 100
9 | > 11.3 | > 11.3 | > 11.3 | COc1cc(N2CCN(C(=O)Nc3cccc(Cl)c3)CC2)nc(OC)n1 | > 11.3 | > 11.3 |  | 0 | 100
10 | > 12.5 | > 12.5 | > 12.5 | Cc1nc2sc(C)c(C)n2c(=O)c1NC(=O)CC(c1ccccc1)c1ccccc1 | > 12.5 | > 12.5 |  | 0 | 100
11 | > 11.8 | > 11.8 | 0.383 (≈ 0.971 µM) | Cc1cc(=O)n2c(-c3cccc(NC(=O)Nc4ccc(F)cc4)c3)csc2n1 | > 11.8 | > 11.8 |  | 0 | 0
12 | > 12.2 | 4.04 (≈ 9.95 µM) | 0.395 (≈ 0.972 µM) | COc1ccc(NC(=O)Nc2cccc(-c3csc4nc(C)cc(=O)n34)c2)cc1 | > 12.2 | > 12.2 |  | 0 | 0
13 | > 11.9 | 4.05 (≈ 10.2 µM) | > 11.9 | Cc1nc2scc(-c3cccc(NC(=O)NC4CCCCC4)c3)n2c(=O)c1C | > 11.9 | 3.54 (≈ 8.93 µM) |  | 0 | 100
14 | > 12.1 | > 12.1 | > 12.1 | COc1ccc(C(=O)Nc2ccc(SCC(=O)N3CCCC3)nn2)c(OC)c1 | > 12.1 | > 12.1 |  | 0 | 100
15 | > 12.4 | > 12.4 | > 12.4 | COc1ccccc1CNC(=O)CCc1csc(NC(=O)c2ccc(F)cc2)n1 | > 12.4 | > 12.4 |  | 0 | 100

Second part, the compound before the results:

Row | SMILES | IC50 [2] [µg/mL] | IC50 [4] [µg/mL] | IC50 [5] [µg/mL] | IC50 [1] [µg/mL] | IC50 [3] [µg/mL] | % Inhibition [6] [%] | % Inhibition [7] [%] | % Inhibition [8] [%]
16 | COc1cccc2sc(Nc3nc(-c4ccncc4)cs3)nc12 | > 10.2 | > 10.2 | > 10.2 | 4.5 (≈ 13.2 µM) | 0.132 (≈ 0.388 µM) | 0 | 25 | 
17 | COc1cccc2sc(Nc3nc4ccc(NC(C)=O)cc4s3)nc12 | > 11.1 | 2.97 (≈ 8.01 µM) | > 11.1 | > 11.1 | 0.388 (≈ 1.05 µM) | 0 | 90 | 
18 | Cc1cc2cc(CCNC(=O)C3c4ccccc4Oc4ccccc43)c(O)nc2cc1C | > 12.7 | > 12.7 | 0.412 (≈ 0.971 µM) | > 12.7 | > 12.7 | 0 | 0 | 
19 | O=C(Nc1nnc(-c2cccnc2)o1)c1cccc(Br)c1 | > 10.4 | > 11 | 3.35 (≈ 9.71 µM) | 8.09 (≈ 23.4 µM) | 0.705 (≈ 2.04 µM) | 0 | 25 | 
20 | O=C(Nc1nnc(-c2cccnc2)o1)c1cccc(C(F)(F)F)c1 | > 10 | 3.38 (≈ 10.1 µM) | 3.25 (≈ 9.71 µM) | 2.99 (≈ 8.96 µM) | 0.317 (≈ 0.948 µM) | 0 | 25 | 
21 | CCOC(=O)Cn1/c(=N/C(=O)CSC(C)=O)sc2ccccc21 | > 10.6 | 0.342 (≈ 0.97 µM) | > 10.6 | > 10.6 | > 10.6 | 0 | 0 | 
22 | Cc1nc2c(ccc3nc(Nc4nc5ccc(C(C)C)cc5s4)sc32)s1 | 3.97 (≈ 10 µM) | 0.385 (≈ 0.971 µM) | 0.385 (≈ 0.971 µM) | 3.59 (≈ 9.04 µM) | 4.11 (≈ 10.4 µM) | 0 | 25 | 
23 | Cc1cc2cc(CNC(=O)CC(c3ccccc3)c3ccccc3)ccc2[nH]1 | > 11.1 | 3.37 (≈ 9.14 µM) | > 11.1 | > 11.1 | 0.391 (≈ 1.06 µM) | 0 | 0 | 
24 | CCC(Sc1ccc(NC(=O)c2cccc(F)c2)nn1)C(=O)OC (stereo not given) | > 10.5 | > 10.5 | > 10.5 | 9.15 (≈ 26.2 µM) | > 10.5 |  | 0 | 100
25 | CC(=O)NCCNc1ccc(Nc2cc(C)ccn2)nn1 | 5.28 (≈ 18.4 µM) | > 8.59 | > 8.59 | 6.36 (≈ 22.2 µM) | > 8.59 |  | 0 | 100
26 | O=S(=O)(NCCNc1ccc(Nc2ccccn2)nn1)c1ccccc1C(F)(F)F | 4.71 (≈ 10.7 µM) | 4.31 (≈ 9.83 µM) | > 13.2 | 5.08 (≈ 11.6 µM) | > 13.2 |  | 25 | 100
27 | COc1ccc(C)cc1S(=O)(=O)N1CCN(c2ccc(Nc3cccnc3)nn2)CC1 | > 13.2 | > 13.2 | 4.28 (≈ 9.71 µM) | 10.3 (≈ 23.4 µM) | 3.89 (≈ 8.83 µM) |  | 0 | 100
28 | O=S(=O)(c1ccccc1)N1CCN(c2ccc(Nc3ccncc3)nn2)CC1 | > 11.9 | > 11.9 | 0.385 (≈ 0.971 µM) | > 11.9 | > 11.9 |  | 0 | 0
29 | O=S(=O)(c1cccc(Cl)c1)N1CCN(c2ccc(Nc3ccncc3)nn2)CC1 | 5.77 (≈ 13.4 µM) | 4.24 (≈ 9.83 µM) | > 12.9 | 12.9 (≈ 30 µM) | 3.98 (≈ 9.24 µM) |  | 0 | 100
30 | COc1cc(NCCNC(=O)C(C)C)nc(OC)n1 | > 8.05 | > 8.05 | 0.261 (≈ 0.973 µM) | > 8.05 | > 8.05 |  | 0 | 0
31 | CCOc1ncccc1C(=O)Nc1c(C)nc2sc(C)c(C)n2c1=O | > 10.8 | > 10.8 | 0.348 (≈ 0.971 µM) | > 10.8 | > 10.8 |  | 0 | 0
32 | Cc1nc2scc(-c3cccc(NS(C)(=O)=O)c3)n2c(=O)c1C | > 10.5 | > 10.5 | > 10.5 | > 10.5 | > 10.5 |  | 0 | 100
33 | Cc1noc(C)c1S(=O)(=O)Nc1cccc(-c2csc3nc(C)c(C)c(=O)n23)c1 | > 12.9 | > 12.9 | 0.418 (≈ 0.971 µM) | > 12.9 | > 12.9 |  | 0 | 0
34 | COc1ccc(CC(=O)Nc2ccc(SC)nn2)cc1 | > 8.68 | > 8.68 | > 8.68 | > 8.68 | > 8.68 |  | 0 | 100
35 | O=C(CCc1csc(NC(=O)c2ccco2)n1)NCCc1c[nH]c2ccccc12 | > 12.3 | > 12.3 | > 12.3 | 3.18 (≈ 7.78 µM) | 5.75 (≈ 14.1 µM) |  | 0 | 100
